For orientation: inhibition means the share of the control response that was lost under treatment. Lower therefore signals a response near the control.

The source of these data is ChEMBL document CHEMBL1123042, “Ring-substituted 1,1,2,2-tetraalkylated 1,2-bis(hydroxyphenyl)ethanes. 4. Synthesis, estrogen receptor binding affinity, and evaluation of antiestrogenic and mammary tumor inhibiting activity of symmetrically disubstituted 1,1,2,2-tetramethyl-1,2-bis(hydroxyphenyl)ethanes” (1985).

Each structure is given as a SMILES string. Several values for one entry are separate records, joined by “and”; a condition that tells them apart may be missing. Equal values may be shown once.

Assay [1] has as its target Estrogen receptor (Bos taurus) (UniProt Q9XSB5+P49884). Put plainly: Relative binding affinity for calf uterine estrogen receptor compared to [3H]estradiol. It counts as protein assay. In outline:
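Competition binding with calf uterine cytosol and [3H]estradiol, incubated 16 h at 4 °C and stopped with dextran-coated charcoal. Supernatant radioactivity counted after centrifugation. Six competitor concentrations spanned 50% displacement on a semilog plot. RBA = (molar E2 concentration / competitor concentration each giving 50% reduction of bound [3H]E2) × 100.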

The target in assay [2] is T1, Estrogen receptor (Mus musculus) (UniProt O08537+P19785). Put plainly: Uterotrophic effect in mice at 0 ug. The conditions noted are these: Uterus. Format: functional, tissue-based. The procedure, abridged: (§1)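 Immature female NMRI mice, 20 days old (14.5 ± 1.2 g), 10 per randomized group. Received test compound subcutaneously in 0.1 mL olive oil daily for 3 days. Uteri removed 24 h after final dose, Bouin-fixed, washed, dried and weighed to measure stimulation of uterine growth.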

Assay [3] deals with T1, Estrogen receptor (Mus musculus). Put plainly: Uterotrophic effect in mice at 1 ug. Format: functional, tissue-based. The note with it: Uterus. The procedure, abridged: as §1
Assay [4] has the same target. Put plainly: Uterotrophic effect in mice at 10 ug. Format: functional, tissue-based. The note with it: Uterus. The procedure, abridged: as §1
For assay [5] the target is unchanged. Put plainly: Uterotrophic effect in mice at 100 ug. It counts as functional, tissue-based. The note with it: Uterus. The procedure, abridged:
as §1

Assay [6] has the same target. Nature of the assay: Uterotrophic effect in mice at 1000 ug. It counts as functional, tissue-based. The conditions noted are these: Uterus. The procedure, abridged:
as §1

For assay [7] the target is unchanged. Put plainly: Anti-uterotrophic effect in mice at 50 ug. It counts as functional. The procedure, abridged: (§2)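 Immature NMRI mice, 20 days old (14.5 ± 1.2 g), randomly grouped 10 per group. Given daily subcutaneous test compound in 0.1 mL olive oil for 3 days, together with estrone to stimulate uterine growth. Uteri taken 24 h after last injection, fixed in Bouin's solution, washed, dried and weighed. Read-out is inhibition of estrone-stimulated uterine growth.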

The target is the same in assay [8]. Put plainly: Anti-uterotrophic effect in mice at 500 ug. Format: functional. The procedure, abridged:
as §2

Assay [9] shares this target. Put plainly: Percent inhibition of estrone stimulated uterine growth in mice at 50 […]. It counts as functional. In outline:
as §2

For assay [10] the target is unchanged. Put plainly: Percent inhibition of estrone stimulated uterine growth in mice at 5 […]. It counts as functional. The procedure, abridged:
as §2

Assay [11] has the same target. Nature of the assay: Anti-uterotrophic effect in mice at 0 ug. It counts as functional. The procedure, abridged: as §2
For assay [12] the target is unchanged. Nature of the assay: Percent inhibition of estrone stimulated uterine growth in mice at 500 […]. It counts as functional. In outline:
as §2

Assay [13] shares this target. Nature of the assay: Uterotrophic effect in mice at 24 ug. Format: functional, tissue-based. The conditions noted are these: Uterus. The procedure, abridged: as §1
Assay [14] shares this target. Nature of the assay: Uterotrophic effect in mice at 250 ug. The note with it: Uterus. It counts as functional, tissue-based. In outline: as §1
For assay [15] the target is unchanged. Nature of the assay: Uterotrophic effect in mice at 8 ug. It counts as functional, tissue-based. The note with it: Uterus. In outline:
as §1

The target is the same in assay [16]. Nature of the assay: Uterotrophic effect in mice at 80 ug. Format: functional, tissue-based. The conditions noted are these: Uterus. The procedure, abridged:
as §1

For assay [17] the target is unchanged. The note with it: Uterus.
The target is the same in assay [18].
Assay [19] shares this target. Nature of the assay: Percent inhibition of estrone stimulated uterine growth in mice at 10 […]. It counts as functional. In outline: as §2
Assay [20] shares this target. Nature of the assay: Percent inhibition of estrone stimulated uterine growth in mice at 100 […]. Format: functional. The procedure, abridged: as §2
Assay [21] has the same target. Nature of the assay: Anti-uterotrophic effect in mice at 0.1 ug. It counts as functional. In outline: as §2
Assay [22] has the same target. Nature of the assay: Anti-uterotrophic effect in mice at 1 ug. It counts as functional. The procedure, abridged: as §2
Assay [23] shares this target. Nature of the assay: Anti-uterotrophic effect in mice at 10 ug. Format: functional. The procedure, abridged: as §2
For assay [24] the target is unchanged. Nature of the assay: Anti-uterotrophic effect in mice at 100 ug. Format: functional. The procedure, abridged:
as §2

Assay [25] shares this target. Nature of the assay: Anti-uterotrophic effect in mice at 1000 ug. It counts as functional. In outline:
as §2

Assay [26] has as its system Rattus norvegicus. Nature of the assay: Percent change in tumor area in DMBA-induced carcinoma in rats after 28 day therapy at 2 mg/kg. Format: functional.
The test system of assay [27] is Rattus norvegicus. Nature of the assay: Percent change in tumor area in DMBA-induced carcinoma in rats after 28 day therapy at 5 mg/kg. Format: functional.
Assay [28] has as its system Rattus norvegicus. Put plainly: Percent reduction in tumor size (<50%) in DMBA-induced mammary carcinoma in rats at 2 mg/kg/day. Format: functional.
Assay [29] has as its system Rattus norvegicus. Nature of the assay: ercent reduction in tumor size (<50%) in DMBA-induced mammary carcinoma in rats at 5 mg/kg/day. Format: functional.
The test system of assay [30] is Rattus norvegicus. Nature of the assay: Percent increase in tumor size (>150%) in DMBA-induced mammary carcinoma in rats at 2 mg/kg/day. It counts as functional.
The subject of assay [31] is Rattus norvegicus. Put plainly: Percent increase in tumor size (>150%) in DMBA-induced mammary carcinoma in rats at 5 mg/kg/day. Format: functional.
For assay [32], the system named is Rattus norvegicus. Nature of the assay: Percent unchanged tumor size (51-150%) in DMBA-induced mammary carcinoma in rats at 2 mg/kg/day. Format: functional.
Assay [33] has as its system Rattus norvegicus. Nature of the assay: Percent unchanged tumor size (51-150%) in DMBA-induced mammary carcinoma in rats at 5 mg/kg/day. Format: functional.
Assay [34] deals with Rattus norvegicus. Nature of the assay: Percent change in body weight in DMBA-induced mammary carcinoma in rats after 7 day therapy at 2 mg/kg/day. Format: functional.
For assay [35], the system named is Rattus norvegicus. Nature of the assay: Percent change in body weight in DMBA-induced mammary carcinoma in rats after 7 day therapy at 5 mg/kg/day. Format: functional.
Assay [36] concerns Rattus norvegicus. Nature of the assay: Percent remission in DMBA-Induced Mammary Carcinoma in rats at 2 mg/kg/day. Format: functional.
For assay [37], the system named is Rattus norvegicus. Nature of the assay: Percent remission in DMBA-Induced Mammary Carcinoma in rats at 5 mg/kg/day. Format: functional.
The target in assay [38] is T1, Estrogen receptor (Mus musculus). Put plainly: Percent inhibition of estrone stimulated uterine growth in mice at 1000 […]. Format: functional. In outline:
as §2

Assay [39] has the same target. Nature of the assay: Anti-uterotrophic effect in mice at 5 ug. It counts as functional. The procedure, abridged: as §2
Assay [40] concerns Rattus norvegicus. Put plainly: Percent reduction in tumor size (<50%) in DMBA-induced mammary carcinoma in rats at 5 mg/kg/day. Format: functional.

T1 sequence (O08537 whole entry, looked up): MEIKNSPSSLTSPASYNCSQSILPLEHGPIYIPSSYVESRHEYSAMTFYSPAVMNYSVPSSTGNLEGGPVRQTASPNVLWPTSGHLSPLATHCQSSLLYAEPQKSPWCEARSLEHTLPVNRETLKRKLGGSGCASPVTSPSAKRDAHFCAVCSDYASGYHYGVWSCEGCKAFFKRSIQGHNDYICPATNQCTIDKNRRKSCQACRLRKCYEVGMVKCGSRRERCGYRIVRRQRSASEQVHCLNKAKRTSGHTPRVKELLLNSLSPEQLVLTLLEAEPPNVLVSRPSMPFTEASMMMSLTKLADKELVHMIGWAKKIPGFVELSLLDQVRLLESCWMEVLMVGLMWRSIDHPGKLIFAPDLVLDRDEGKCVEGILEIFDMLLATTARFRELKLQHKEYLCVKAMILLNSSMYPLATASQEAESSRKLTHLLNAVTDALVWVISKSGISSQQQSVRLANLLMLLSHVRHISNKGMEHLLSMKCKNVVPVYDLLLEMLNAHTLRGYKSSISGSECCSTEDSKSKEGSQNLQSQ
T1 sequence (P19785 whole entry, looked up): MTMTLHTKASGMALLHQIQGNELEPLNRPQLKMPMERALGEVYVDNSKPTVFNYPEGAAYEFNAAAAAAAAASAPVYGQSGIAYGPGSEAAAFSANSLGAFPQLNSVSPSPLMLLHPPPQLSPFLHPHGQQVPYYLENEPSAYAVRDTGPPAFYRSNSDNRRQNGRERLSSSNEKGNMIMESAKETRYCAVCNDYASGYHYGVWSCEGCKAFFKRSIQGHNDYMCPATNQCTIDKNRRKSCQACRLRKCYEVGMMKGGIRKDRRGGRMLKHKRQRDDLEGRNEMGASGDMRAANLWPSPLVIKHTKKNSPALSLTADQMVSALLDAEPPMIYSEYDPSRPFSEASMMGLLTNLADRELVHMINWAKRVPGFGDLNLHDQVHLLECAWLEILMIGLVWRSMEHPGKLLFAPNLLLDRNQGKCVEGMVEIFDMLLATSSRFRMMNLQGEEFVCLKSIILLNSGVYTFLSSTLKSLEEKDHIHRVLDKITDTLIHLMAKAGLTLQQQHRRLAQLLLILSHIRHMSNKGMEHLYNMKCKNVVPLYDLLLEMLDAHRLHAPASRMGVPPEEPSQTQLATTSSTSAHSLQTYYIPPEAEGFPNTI

For `CC(C)(c1cc(O)ccc1Cl)C(C)(C)c1cc(O)ccc1Cl`, the relative binding affinity (RBA) in assay [1] stood at 3.5. For the same compound, the Effect was 11.1 in [2]; 14.7 in assay [3]; 22.6 in [4]; 33 in assay [5]; 35.7 in assay [6]; 44.2 and 34.9 in assay [7]. In addition, the Effect in assay [8] was found to be 37.8; in [11], 13.7. The Inhibition (alpha = 0.01) in [9] was found to be 36%; in assay [12] it was 27%. The inhibition in assay [10] is 7%.
`CC(C)(c1ccc(O)cc1)C(C)(C)c1ccc(O)cc1` came in with a relative binding affinity (RBA) in assay [1] of 3.6. Also, the Effect in assay [13] was determined as 15.7; in [14], 13.3; in [2] it was 9.2; in [6], 14.3; in assay [15] it was 10.6; in assay [16] it was 15.8.
Consider `Cc1ccc(O)cc1C(C)(C)C(C)(C)c1cc(O)ccc1C`, for which, in assay [1], the relative binding affinity (RBA) was determined as 0.9.
With `COc1cc(O)ccc1C(C)(C)C(C)(C)c1ccc(O)cc1OC`, in assay [1], the relative binding affinity (RBA) came to 0.45.
Take `COc1ccc(O)cc1C(C)(C)C(C)(C)c1cc(O)ccc1OC`: the relative binding affinity (RBA) in assay [1] is under 0.01.
For `C[C@]12CC[C@@H]3c4ccc(O)cc4CC[C@H]3[C@@H]1CCC2=O`, the uterine weight came to 45.3 mg/100 g in [17] and 47.8 mg/100 g in [18].
In the case of `CC(C)(c1ccc(O)cc1F)C(C)(C)c1ccc(O)cc1F`, the relative binding affinity (RBA) in assay [1] is 6.4. Moreover, the Effect in assay [2] was determined as 16.4; in [3] it was 27; in assay [4] it was 38.8; in assay [5], 42.6; in [6] it was 38.5; in assay [11], 13.8. Also, the Effect was found to be 47.7 in assay [21]; 49.9 in assay [22]; 41 in [23]; 35.9 in [24]; 34.2 in assay [25]. The inhibition in assay [19] is 20%; in assay [20], 35%; in assay [38], 40%. The Change of area was 22% in the assay on Rattus norvegicus [26] and -47% with Rattus norvegicus [27]. In addition, the Change of size is listed as 4% with Rattus norvegicus [28]; 10% in the assay on Rattus norvegicus [29]; 18% in the assay on Rattus norvegicus [30]; 13% with Rattus norvegicus [31]; 14% in the assay on Rattus norvegicus [32]; 3% in the assay on Rattus norvegicus [33]. Moreover, the Change of weight with Rattus norvegicus [34] is -3.1%; in the assay on Rattus norvegicus [35], -4%. Also, the figures for the Remission with Rattus norvegicus [36] and in the assay on Rattus norvegicus [37] were 64% and 74%, respectively.
As for `CC(C)(c1ccc(O)cc1Cl)C(C)(C)c1ccc(O)cc1Cl`, the relative binding affinity (RBA) in assay [1] came to 3.4. For the same compound, the Effect in assay [2] turned out to be 13.7; in assay [3], 35.8; in assay [4], 51.5; in assay [5], 32.7; in assay [6] it was 35.2; in [39], 48.4. The Effect in assay [7] is 38.9; in [8], 35.2; in assay [11], 13.7. In addition, the inhibition in assay [9] came out at 17%; in assay [12], 29%.
For the compound `CC(C)(c1cc(O)ccc1F)C(C)(C)c1cc(O)ccc1F`, the relative binding affinity (RBA) in [1] worked out at 4. The Effect in [2] was 9.7; in assay [3], 15.4; in assay [4], 16.6; in assay [5], 22.6; in assay [6], 35.6; in assay [39], 48.6. Also, the Effect in assay [7] worked out at 37.2; in [8] it was 32.5; in [11], 13.7. In addition, the inhibition came to 29% in [9] and 43% in assay [12]. The results for the Change of area in the assay with Rattus norvegicus [26] and in the assay on Rattus norvegicus [27] were 441% and 396%, respectively. Further, the Remission in the assay on Rattus norvegicus [28] was found to be 7%; in the assay on Rattus norvegicus [36], 0%; with Rattus norvegicus [37], 0%. Further, the Change of size was found to be 77% in the assay on Rattus norvegicus [30]; 89% in the assay on Rattus norvegicus [31]; 16% in the assay on Rattus norvegicus [32]; 7% in the assay with Rattus norvegicus [33]; 4% with Rattus norvegicus [40]. Further, the Change of weight with Rattus norvegicus [34] was 3.5%; in the assay with Rattus norvegicus [35] it was 2.9%.
`CC(C)(c1cccc(O)c1)C(C)(C)c1cccc(O)c1` came in with a relative binding affinity (RBA) in assay [1] of 3. Moreover, the Effect in assay [13] came to 15.7; in [14], 14.6; in [2] it was 9.2; in assay [6] it was 13.4; in assay [15] it was 9.8; in [16], 15.4.
In turn, `Cc1cc(O)ccc1C(C)(C)C(C)(C)c1ccc(O)cc1C` came in with a relative binding affinity (RBA) in [1] of 2.6. Moreover, the Effect came to 11.1 in [2]; 16.6 in [3]; 22.2 in assay [4]; 28 in assay [5]; 38 in assay [6]; 51.2 in assay [39]. Also, the Effect in [7] amounted to 50; in assay [8], 37.3; in [11] it was 13.7. In [12], this compound gave an inhibition of 22%.
Take `CC(C)(c1cc(O)cc(Cl)c1)C(C)(C)c1cc(O)cc(Cl)c1`: in assay [1], the relative binding affinity (RBA) stood at 0.01.
